# Measurements as given in ChEMBL document CHEMBL4689842, “EUbOPEN Chemogenomics Library wave 1” (2021).
# System: U2OS
# Test: Multiplex assay against U2OS
# Assay type: toxicity, cell-based
# Settings: human
# Procedure, shortened: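 Phenotypes for tubulin, mitochondrial mass and membrane permeability are expressed as per cents of healthy-nucleus cells. Cells were stained live at seeding with Hoechst33342, BioTracker Green Microtubule Cytoskeleton Dye, MitoTracker Red and Annexin V Alexa Fluor 680, then imaged after compound addition on a CQ1 microscope at 37°C and 5% CO2. Machine-learning gating in CellPathfinder separated Hoechst high-intensity objects from normal cells, divided normal cells by nuclear state (healthy, pyknosed, fragmented) and divided pyknosed cells into mitotic or apoptotic.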
# [1] = 12 h, 1 µM, compound concentration 1 uM, replicate 1
# [2] = 12 h, 1 µM, compound concentration 1 uM, replicate 2
# [3] = 12 h, 10 µM, compound concentration 10 uM, replicate 1
# [4] = 12 h, 10 µM, compound concentration 10 uM, replicate 2
# [5] = 24 h, 1 µM, compound concentration 1 uM, replicate 1
# [6] = 24 h, 1 µM, compound concentration 1 uM, replicate 2
# [7] = 24 h, 10 µM, compound concentration 10 uM, replicate 1
# [8] = 24 h, 10 µM, compound concentration 10 uM, replicate 2
# [9] = 48 h, 1 µM, compound concentration 1 uM, replicate 1
# [10] = 48 h, 1 µM, compound concentration 1 uM, replicate 2
# [11] = 48 h, 10 µM, compound concentration 10 uM, replicate 1
# [12] = 48 h, 10 µM, compound concentration 10 uM, replicate 2
compound,measurement,setting,value
CCc1ccc(OCc2ccccc2C(=O)Nc2ccc3nc(C)cc(N)c3c2)cc1.Cl,Population Apoptotic (%),[1],80%
same,Population Fragmented Nuclei (%),[1],25%
same,Population Healthy Nuclei (%),[1],34%
same,Population Hoechst High Intensity Objects (%),[1],10%
same,Population Membrane Permeable-Phenotype (%),[1],27%
same,Population Mitochondria Different-Phenotype (%),[1],95%
same,Population Mitotic Cells (%),[1],19%
same,Population Normal (%),[1],89%
same,Population Pyknosed Nuclei (%),[1],40%
same,Population Tubulin-Different-Phenotype (%),[1],87%
same,Total Cell Count,[1],191
same,Population Apoptotic (%),[2],71%
same,Population Fragmented Nuclei (%),[2],33%
same,Population Healthy Nuclei (%),[2],33%
same,Population Hoechst High Intensity Objects (%),[2],16%
same,Population Membrane Permeable-Phenotype (%),[2],28%
same,Population Mitochondria Different-Phenotype (%),[2],92%
same,Population Mitotic Cells (%),[2],28%
same,Population Normal (%),[2],84%
same,Population Pyknosed Nuclei (%),[2],33%
same,Population Tubulin-Different-Phenotype (%),[2],85%
same,Total Cell Count,[2],68
same,Population Apoptotic (%),[3],78%
same,Population Fragmented Nuclei (%),[3],9%
same,Population Healthy Nuclei (%),[3],22%
same,Population Hoechst High Intensity Objects (%),[3],7%
same,Population Membrane Permeable-Phenotype (%),[3],75%
same,Population Mitotic Cells (%),[3],21%
same,Population Normal (%),[3],92%
same,Population Pyknosed Nuclei (%),[3],68%
same,Population Tubulin-Different-Phenotype (%),[3],97%
same,Total Cell Count,[3],129
same,Population Apoptotic (%),[4],76%
same,Population Fragmented Nuclei (%),[4],8%
same,Population Healthy Nuclei (%),[4],14%
same,Population Hoechst High Intensity Objects (%),[4],12%
same,Population Membrane Permeable-Phenotype (%),[4],100%
same,Population Mitochondria Different-Phenotype (%),[4],100%
same,Population Mitotic Cells (%),[4],23%
same,Population Normal (%),[4],87%
same,Population Pyknosed Nuclei (%),[4],77%
same,Population Tubulin-Different-Phenotype (%),[4],100%
same,Total Cell Count,[4],50
same,Population Apoptotic (%),[5],90%
same,Population Fragmented Nuclei (%),[5],44%
same,Population Healthy Nuclei (%),[5],16%
same,Population Hoechst High Intensity Objects (%),[5],11%
same,Population Membrane Permeable-Phenotype (%),[5],57%
same,Population Mitochondria Different-Phenotype (%),[5],94%
same,Population Mitotic Cells (%),[5],9%
same,Population Normal (%),[5],88%
same,Population Pyknosed Nuclei (%),[5],38%
same,Population Tubulin-Different-Phenotype (%),[5],73%
same,Total Cell Count,[5],234
same,Population Apoptotic (%),[6],83%
same,Population Fragmented Nuclei (%),[6],25%
same,Population Healthy Nuclei (%),[6],28%
same,Population Hoechst High Intensity Objects (%),[6],17%
same,Population Membrane Permeable-Phenotype (%),[6],27%
same,Population Mitochondria Different-Phenotype (%),[6],90%
same,Population Mitotic Cells (%),[6],16%
same,Population Normal (%),[6],82%
same,Population Pyknosed Nuclei (%),[6],46%
same,Population Tubulin-Different-Phenotype (%),[6],63%
same,Total Cell Count,[6],92
same,Population Apoptotic (%),[7],79%
same,Population Fragmented Nuclei (%),[7],7%
same,Population Healthy Nuclei (%),[7],13%
same,Population Hoechst High Intensity Objects (%),[7],12%
same,Population Membrane Permeable-Phenotype (%),[7],54%
same,Population Mitochondria Different-Phenotype (%),[7],100%
same,Population Mitotic Cells (%),[7],20%
same,Population Normal (%),[7],87%
same,Population Pyknosed Nuclei (%),[7],78%
same,Population Tubulin-Different-Phenotype (%),[7],95%
same,Total Cell Count,[7],127
same,Population Apoptotic (%),[8],70%
same,Population Fragmented Nuclei (%),[8],15%
same,Population Healthy Nuclei (%),[8],38%
same,Population Hoechst High Intensity Objects (%),[8],31%
same,Population Membrane Permeable-Phenotype (%),[8],47%
same,Population Mitochondria Different-Phenotype (%),[8],94%
same,Population Mitotic Cells (%),[8],30%
same,Population Normal (%),[8],68%
same,Population Pyknosed Nuclei (%),[8],45%
same,Population Tubulin-Different-Phenotype (%),[8],94%
same,Total Cell Count,[8],47
same,Population Apoptotic (%),[9],96%
same,Population Fragmented Nuclei (%),[9],46%
same,Population Healthy Nuclei (%),[9],3%
same,Population Hoechst High Intensity Objects (%),[9],15%
same,Population Membrane Permeable-Phenotype (%),[9],75%
same,Population Mitochondria Different-Phenotype (%),[9],100%
same,Population Mitotic Cells (%),[9],3%
same,Population Normal (%),[9],84%
same,Population Pyknosed Nuclei (%),[9],50%
same,Population Tubulin-Different-Phenotype (%),[9],75%
same,Total Cell Count,[9],377
same,Population Apoptotic (%),[10],100%
same,Population Fragmented Nuclei (%),[10],29%
same,Population Healthy Nuclei (%),[10],37%
same,Population Hoechst High Intensity Objects (%),[10],28%
same,Population Membrane Permeable-Phenotype (%),[10],71%
same,Population Mitochondria Different-Phenotype (%),[10],92%
same,Population Mitotic Cells (%),[10],0%
same,Population Normal (%),[10],71%
same,Population Pyknosed Nuclei (%),[10],32%
same,Population Tubulin-Different-Phenotype (%),[10],78%
same,Total Cell Count,[10],140
same,Population Apoptotic (%),[11],84%
same,Population Fragmented Nuclei (%),[11],9%
same,Population Healthy Nuclei (%),[11],12%
same,Population Hoechst High Intensity Objects (%),[11],11%
same,Population Membrane Permeable-Phenotype (%),[11],40%
same,Population Mitochondria Different-Phenotype (%),[11],95%
same,Population Mitotic Cells (%),[11],16%
same,Population Normal (%),[11],88%
same,Population Pyknosed Nuclei (%),[11],77%
same,Population Tubulin-Different-Phenotype (%),[11],90%
same,Total Cell Count,[11],130
same,Population Apoptotic (%),[12],100%
same,Population Fragmented Nuclei (%),[12],47%
same,Population Healthy Nuclei (%),[12],43%
same,Population Hoechst High Intensity Objects (%),[12],63%
same,Population Membrane Permeable-Phenotype (%),[12],60%
same,Population Mitochondria Different-Phenotype (%),[12],90%
same,Population Mitotic Cells (%),[12],0%
same,Population Normal (%),[12],36%
same,Population Pyknosed Nuclei (%),[12],8%
same,Total Cell Count,[12],52
